Reference: ChEMBL document CHEMBL1132613 (J Med Chem, 1999)

Legend:
[1] = target: T1, 5-hydroxytryptamine receptor 1A (Rattus norvegicus, UniProt P19327); assay: Compound was tested for the displacement of [3H]-8-OH- DPAT from rat brain 5-hydroxytryptamine 1A receptor
T1 sequence (P19327 whole entry): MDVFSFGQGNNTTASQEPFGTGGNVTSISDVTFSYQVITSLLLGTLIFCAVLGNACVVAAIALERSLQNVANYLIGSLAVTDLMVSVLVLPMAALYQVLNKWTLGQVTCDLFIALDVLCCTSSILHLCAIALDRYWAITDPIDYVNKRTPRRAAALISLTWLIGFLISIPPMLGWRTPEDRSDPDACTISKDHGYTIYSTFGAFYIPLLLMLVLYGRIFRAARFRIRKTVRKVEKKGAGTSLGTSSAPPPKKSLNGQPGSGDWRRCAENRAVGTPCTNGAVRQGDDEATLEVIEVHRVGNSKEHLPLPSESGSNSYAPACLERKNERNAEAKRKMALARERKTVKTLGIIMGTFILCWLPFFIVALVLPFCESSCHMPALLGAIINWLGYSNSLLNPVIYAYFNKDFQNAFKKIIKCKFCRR
Outline: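 Pooled rat hippocampal membranes were preincubated at 37 °C. Buffer was 50 mM Tris HCl pH 7.4 with 0.5 mM Na2EDTA, 10 mM MgCl2, 0.1% Na ascorbate and pargyline. 200–400 μg protein was incubated with [3H]-8-OH-DPAT for 15 min at 37 °C, then GF/C filtered and scintillation counted. Nonspecific binding was defined with 10 μM 5-HT. Triplicate tubes.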

[2] = system: Rattus norvegicus; assay: Percentage of animals failing to emit 50 lever presses within 15 min in DOI trained rats at a compound dose of 8 mg/kg; assay type: functional
Outline: (§1)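 Male Sprague–Dawley rats (200–220 g) in a two-lever, FR50 food-reinforced task. Rats were trained to discriminate saline from LSD tartrate (0.08 mg/kg), DOI HCl (0.4 mg/kg) or LY293284 (0.025 mg/kg) in 15-min sessions. %SDL is the share of rats making over 80% of presses on the drug lever. %D is the share failing to make 50 presses within 15 min. ED50 by Litchfield–Wilcoxon log-probit.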

[3] = system: Rattus norvegicus; assay: Percentage of animals failing to emit 50 lever presses within 15 min in LSD trained rats at a compound dose of 8.0 mg/kg; assay type: functional
Outline: (§2)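 Two-lever drug discrimination in male Sprague–Dawley rats (200–220 g at start), trained against saline on LSD tartrate (0.08 mg/kg), DOI HCl (0.4 mg/kg) or LY293284 (0.025 mg/kg). FR50 food-pellet reinforcement, levers counterbalanced, 15-min sessions at 22–24 °C. %D is the share of tested rats not completing 50 lever presses within 15 min.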

[4] = system: Rattus norvegicus; assay: Percentage of animals failing to emit 50 lever presses within 15 min in […] trained rats at a compound dose of 16 mg/kg; assay type: functional; outline: as §2
[5] = system: Rattus norvegicus; assay: Percentage of animals emitting >80% of lever presses in DOI trained rats at a compound dose of 12.6 uM/Kg; assay type: functional; outline: as §1
[6] = system: Rattus norvegicus; assay: Percentage of animals emitting >80% of lever presses in DOI trained rats at a compound dose of 25.3 uM/Kg; assay type: functional; outline: as §1
[7] = system: Rattus norvegicus; assay: Percentage of animals emitting >80% of lever presses in DOI trained rats at a compound dose of 6.32 uM/Kg; assay type: functional; outline: as §1
[8] = system: Rattus norvegicus; assay: Percentage of animals emitting >80% of lever presses in LSD trained rats at a compound dose of 1.58 uM/Kg; assay type: functional; outline: as §1
[9] = system: Rattus norvegicus; assay: Percentage of animals emitting >80% of lever presses in LSD trained rats at a compound dose of 50.6 uM/Kg; assay type: functional; outline: as §1
[10] = system: Rattus norvegicus; assay: Percentage of animals emitting >80% of lever presses in LSD trained rats at a compound dose of 6.32 uM/Kg; assay type: functional; outline: as §1
[11] = system: Rattus norvegicus; assay: Percentage of animals emitting >80% of lever presses in […] trained rats at a compound dose of 25.3 uM/Kg; assay type: functional; outline: as §1
[12] = system: Rattus norvegicus; assay: Percentage of animals failing to emit 50 lever presses within 15 min in […] trained rats at a compound dose of 8 mg/kg; assay type: functional; outline: as §2

Which results are given for `CN(C)CCc1c[nH]c2sccc12`?
Ki [1]: 184 nM; D [2]: 12.5%; D [3]: 0%; D [4]: 0%; SDL [5]: 0%; SDL [6]: 0%; SDL [7]: 0%; SDL [8]: 14%; SDL [9]: 16.7%; SDL [10]: 9%; SDL [11]: 58%; D [12]: 0%
